Measured values from ChEMBL document CHEMBL1144361, “Identification of chemokine receptor CCR4 antagonist” (Bioorg Med Chem Lett, 2005).

Molecular target: C-X-C chemokine receptor type 3 (Homo sapiens) (UniProt P49682)
Experiment: Inhibitory concentration against CXC chemokine receptor 3

| IC50 [µM] | Compound |
| --- | --- |
| > 30 | CCN(CC)CCCC(C)Nc1nccc(NCc2ccc(Cl)cc2Cl)n1 (stereo not given) |

Molecular target: C-C chemokine receptor type 2 (Homo sapiens, UniProt P41597)
Experiment: Inhibitory concentration against C-C chemokine receptor type 2

Chain of C-C chemokine receptor type 2 (P41597 whole entry): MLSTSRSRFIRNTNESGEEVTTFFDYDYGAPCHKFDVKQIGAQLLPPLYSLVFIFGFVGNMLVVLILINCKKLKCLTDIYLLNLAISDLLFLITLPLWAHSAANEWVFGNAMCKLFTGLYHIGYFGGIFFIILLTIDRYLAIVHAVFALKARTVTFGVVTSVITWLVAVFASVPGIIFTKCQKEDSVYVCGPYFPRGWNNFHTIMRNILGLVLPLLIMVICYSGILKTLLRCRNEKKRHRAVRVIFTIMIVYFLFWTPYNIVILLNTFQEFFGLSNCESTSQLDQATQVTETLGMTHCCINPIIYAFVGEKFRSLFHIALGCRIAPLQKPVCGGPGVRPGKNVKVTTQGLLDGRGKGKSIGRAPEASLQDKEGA

| IC50 [µM] | Compound |
| --- | --- |
| > 10 | CCN(CC)CCCC(C)Nc1nccc(NCc2ccc(Cl)cc2Cl)n1 (stereo not given) |

Molecular target: not listed separately
Experiment: Inhibitory concentration against C-C chemokine receptor type 3
Set-up: species or system Homo sapiens

| IC50 [µM] | Compound |
| --- | --- |
| 2 | CCN(CC)CCCC(C)Nc1nccc(NCc2ccc(Cl)cc2Cl)n1 (stereo not given) |

Molecular target: T1, C-C chemokine receptor type 4 (Homo sapiens, UniProt P51679)
T1 sequence (P51679 whole entry): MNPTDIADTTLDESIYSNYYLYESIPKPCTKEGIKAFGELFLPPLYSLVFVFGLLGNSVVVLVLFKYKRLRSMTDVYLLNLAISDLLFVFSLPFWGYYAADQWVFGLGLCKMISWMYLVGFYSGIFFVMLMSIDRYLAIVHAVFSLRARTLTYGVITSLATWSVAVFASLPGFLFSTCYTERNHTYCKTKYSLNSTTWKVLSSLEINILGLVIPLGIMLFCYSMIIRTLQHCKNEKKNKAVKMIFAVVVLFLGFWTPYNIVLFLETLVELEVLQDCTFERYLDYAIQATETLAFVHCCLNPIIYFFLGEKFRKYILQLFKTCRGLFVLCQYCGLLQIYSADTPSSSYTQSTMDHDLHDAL
Experiment: Inhibitory concentration against human C-C chemokine receptor type 4; range = 3.6-6.1 uM
Procedure, shortened: (§1)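 Whole-cell SPA binding: HEK293 stably expressing human CCR4, 4×10^4 cells/well on poly-L-lysine plates, cultured overnight at 37 °C. Compounds in DMSO (1%). Nonspecific defined with 100 nM unlabeled MDC. 15 min mixing, then 24 h at rt before counting.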

| IC50 [µM] | Compound |
| --- | --- |
| 6.1 | CCN(CC)CCCC(C)Nc1nc(/C=C/c2ccccc2)nc2ccccc12 (stereo not given) |

Molecular target: T1, C-C chemokine receptor type 4
Experiment: Inhibitory concentration against human C-C chemokine receptor type 4
Procedure, shortened: as §1

| IC50 [µM] | Compound |
| --- | --- |
| 25 | CCN(CC)CCCC(C)Nc1ccnc(COc2cccc(Cl)c2)n1 (stereo not given) |
| > 30 | CCN(CC)CCCC(C)Nc1ccnc(COc2cccc(OC)c2)n1 (stereo not given) |
| 2.4 | CCN(CC)CCCC(C)Nc1nc(CCc2ccccc2)nc2ccccc12 (stereo not given) |
| 2 | CCN(CC)CCCC(C)Nc1nc(COc2ccccc2)nc2ccccc12 (stereo not given) |
| 2.8 | CCN(CC)CCCC(C)Nc1ccnc(OCc2ccc(Cl)cc2Cl)n1 (stereo not given) |
| > 30 | CCN(CC)CCCC(C)Nc1ccnc(COc2ccccc2)c1 (stereo not given) |
| > 10 | CC(C)CCCC(C)Nc1nccc(OCc2ccc(Cl)cc2Cl)n1 (stereo not given) |
| 0.27 | CCN(CC)CCCC(C)Nc1nccc(NCc2ccc(Cl)cc2Cl)n1 (stereo not given) |
| > 10 | CCN(CC)CCCC(C)Nc1nc(C(=O)Nc2ccccc2)nc2ccccc12 (stereo not given) |
| 8 | CCN(CC)CCCNc1nccc(OCc2ccc(Cl)cc2Cl)n1 |
| 10 | CCN(CC)CCCC(C)Nc1nc(Cc2ccccc2)nc2ccccc12 (stereo not given) |
| > 25 | CCN(CC)CCCC(C)Nc1nc(-c2ccccc2)nc2ccccc12 (stereo not given) |
| 2.5 | CCN(CC)CCCC(C)Nc1nc(-c2ccc3ccccc3c2)nc2ccccc12 (stereo not given) |
| 3 | CCN(CC)CCCCNc1nccc(OCc2ccc(Cl)cc2Cl)n1 |
| 25 | CCN(CC)CCCC(C)Nc1ccnc(COc2cc(Cl)cc(Cl)c2)n1 (stereo not given) |
| 17 | CCN(CC)CCCC(C)Nc1ccnc(COc2ccccc2Cl)c1 (stereo not given) |
| 1.2 | CCN(CC)CCCC(C)Nc1ccnc(COc2ccc(Cl)cc2Cl)c1 (stereo not given) |
| 4 | CCN(CC)CCCC(C)Nc1ccnc(COc2ccc(Cl)c(Cl)c2)c1 (stereo not given) |
| 20 | CCN(CC)CCCC(C)Nc1ccnc(COc2ccc(Cl)cc2)c1 (stereo not given) |
| 18 | CCN(CC)CCCC(C)Nc1ccnc(COc2ccc(F)cc2)c1 (stereo not given) |
| > 30 | CCN(CC)CCCC(C)Nc1ccnc(COc2ccc(OC)cc2OC)n1 (stereo not given) |
| 2 | CN(C)CCCCCNc1nccc(OCc2ccc(Cl)cc2Cl)n1 |
| > 10 | CCN(CC)CCCC(C)Nc1nc(CCCc2ccccc2)nc2ccccc12 (stereo not given) |
| 9 | CCN(CC)CCNc1nccc(OCc2ccc(Cl)cc2Cl)n1 |
| 1.5 | CCN(CC)CCCC(C)Nc1nccc(OCc2ccc(Cl)cc2Cl)n1 (stereo in doubt; 10a) |
| 1.5 | CCN(CC)CCCC(C)Nc1nccc(OCc2ccc(Cl)cc2Cl)n1 (stereo in doubt; 11a) |
